Read-outs that look alike come from different tables or passages of the source.
Columns and labels:
[1] = test system: 47 KDa protein in U937 cell membranes; type: binding; conditions: for Ki: read-out: Ki (95% Confidence Intervals), inhibition of 20-125I-14,15-EE8ZE-APSA photolabeling, U937 membranes, one-site competitive binding model
[2] = test system: EET binding site/receptor on U937 cell membranes; conditions: cited from earlier work
bovine coronary arteries [3] = conditions: for EC50: read-out: EC50, relaxation of bovine coronary artery rings, rings pre-constricted with U46619 (20 nM)
Summary of the method: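 Left anterior descending bovine coronary artery rings, preconstricted with U46619 (20 nM). Relaxation expressed as %, with basal tension taken as 100% relaxation. Mean ± SEM, n=6–7.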

[4] = test system: 79 orphan GPCRs overexpressed in HEK293T cells; experiment: Photolabeling of GPCRs overexpressed in HEK293T cells; type: binding; conditions: 1 nM photoprobe; 79 GPCRs of Table 2
Summary of the method: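 HEK293T transiently transfected in 96-well format with N-terminal FLAG-tagged GPCRs (pMEX vector); expression confirmed by anti-FLAG flow cytometry. Lysed 30 min on ice (Tris pH 7.4, NaCl, NP-40, deoxycholate, protease inhibitors), sonicated. Lysates with 1 nM 125I photoprobe at 4°C, UV 15 min, SDS-PAGE, autoradiography. Vector-transfected HEK293T as blank; lysate from an equal number of U937 cells as positive control.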

bovine coronary arteries [5] = conditions: cited from earlier work
[6] = U937 cell (mixed) membranes, 1 nM photoprobe

SMILES | Inhibition of photolabeling of the 47 KDa protein, in words [1, 6] | Ki [1] [µM] | other results
CCCCC/C=C\C/C=C\C/C=C\C=C\C(=O)CCCC(=O)O [5-oxo-eicosatetraenoic acid] | not inhibited | – | –
CCCCCC=CCC=CCC(O)C(O)CC=CCCCC(=O)O (stereo not drawn) [8,9-DHET, 8,9-dihydroxyeicosatrienoic acid] | not inhibited | – | Effect on 20-125I-14,15-EE5ZE binding, in words [2]: not to displace
CCCCC/C=C\C/C=C\CC1OC1C/C=C\CCCC(=O)O (stereo not drawn) [8,9-EET] | – | 0.444 | –
CCCCC/C=C\C[C@H]1O[C@H]1C/C=C\C/C=C\CCCC(=O)O [11,12-EET] | inhibited | 0.0112 | –
CCCCCC1OC1CCCCCCC/C=C\CCCC(=O)O (stereo not drawn) [14,15-EE5ZE, 14,15-cis-epoxy-eicosa-5(Z)-enoic acid] | – | 1.1 | –
CCCCCC1OC1CC=CCC=CCC=CCCCC(=O)O (stereo not drawn) [14,15-EET, 14,15-epoxyeicosatrienoic acid] | inhibited | 0.00828 | EC50 (bovine coronary arteries [3]): ~2 µM; Inhibition of photolabeling of the 47 KDa protein, in words ([1]; U937 plasma membranes): inhibited
CCCCCC1SC1C/C=C\C/C=C\C/C=C\CCCC(=O)O (stereo not drawn) [14,15-Thiirane] | did not alter | > 10 | Inhibition of photolabeling of the 47 KDa protein, in words ([1]; U937 cell (mixed) membranes, 1 nM photoprobe, listed as thiirane analog of 14,15-EET): not inhibited
[N-]=[N+]=Nc1cccc(S(=O)(=O)NC(=O)CCCCCC/C=C\CCCCC2OC2CCCCCI)c1 (stereo not drawn) [20-I-14,15-EE8ZE-APSA, 20-iodo-14,15-epoxyeicosa-8Z-enoyl-3-azidophenylsulfonamide] | – | – | ED50 for relaxation of preconstricted bovine coronary arteries, in words (bovine coronary arteries [3]; compared with 14,15-EET): comparable to 14,15-EET; EC50 (bovine coronary arteries [3]): ~2 µM
[N-]=[N+]=Nc1cccc(S(=O)(=O)NC(=O)CCCCCC/C=C\CCCCC2OC2CCCCC[125I])c1 (stereo not drawn) [20-^125I-14,15-EE8ZE-APSA] | – | – | Photolabeling of lysates of GPCR expressing HEK293T cells, in words [4]: No radiolabeled bands
C#CCOc1ccccc1CCCCCC(=O)NS(C)(=O)=O [MS-PPOH] | partially inhibited | – | Ki ([2]; read-out: Ki, inhibition of 20-125I-14,15-EE5ZE binding): 1.56 µM; Effect on 14,15-EET-induced relaxations of bovine coronary arteries, in words (bovine coronary arteries [5]): blocked
CCCCC[C@H](O)/C=C/[C@@H]1[C@@H](C/C=C\CCCC(=O)O)[C@H]2CO[C@@H]1C2 [U46619, 9-11-dideoxy-11α,9a-epoxymethano-prostaglandin F2α] | not inhibited | – | –
CC(=O)N1CCN(c2ccc(OCC3COC(Cn4ccnc4)(c4ccc(Cl)cc4Cl)O3)cc2)CC1 (stereo not drawn) [ketoconazole] | partially inhibited | – | Inhibition of 20-125I-14,15-EE5ZE binding ([2]; 50 μM): 50%
Clc1ccc(COC(Cn2ccnc2)c2ccc(Cl)cc2Cl)c(Cl)c1 (stereo not drawn) [miconazole] | inhibited | – | Inhibition of photolabeling of the 47 KDa protein, in words ([1]; U937 cell (mixed) membranes, 1 nM photoprobe, listed as Miconazole): completely blocked; Effect on 14,15-EET-induced relaxations of bovine coronary arteries, in words (bovine coronary arteries [5]): blocked
C=CCN1CC[C@]23c4c5ccc(O)c4O[C@H]2C(=O)CC[C@@]3(O)[C@H]1C5 [naloxone] | not inhibited | – | –
CCCC(C(=O)OCCN(CC)CC)(c1ccccc1)c1ccccc1 [proadifen] | – | – | Effect on 20-125I-14,15-EE5ZE binding, in words [2]: did not alter; Effect on 14,15-EET-induced relaxations of bovine coronary arteries, in words (bovine coronary arteries [5]): did not alter
Nc1ccc(S(=O)(=O)Nc2ccnn2-c2ccccc2)cc1 [sulfaphenazole] | – | – | Effect on 20-125I-14,15-EE5ZE binding, in words [2]: did not alter
